NR1D1 modulator = modulates human Rev-erb alpha binding to DNA. Rev-erbα–FITC-DNA binding, fluorescence polarization, 90 min. activity, % at 10 µM. 370,000 tested, 0.79% active. AID 1259318;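 active means activity above about 14%, limit read from the data; passing the limit was not always enough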;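 further: 0% = DMSO wells with 35 nM protein and 100% = DMSO wells with 750 nM protein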
MC4R antag cAMP = blocks human MC4R cAMP signaling; inhibition, % at 6.5 µM; AID 540295; MC4R-expressing cells, MTII-stimulated cAMP, LANCE TR-FRET; P32245; 360,000 tested, 0.48% active;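 active means inhibition above its plate's cutoff, the mean of tested wells on that plate plus 3 SD, cut at about 29% in these data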;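 further: 0% = Melanotan II alone and 100% = Melanotan II plus saturating MCL0020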
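Material – human MC4R-expressing U2OS cells · Repeats – no replicates · Detection – TR-FRET with Eu-cAMP and labeled anti-cAMP, 671 nm · Times – compound 30 min, challenge 1 h, detection 1 h · Compound – single nominal compound dose of 6.5 µM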
MC4R ag barr = activates human MC4R beta-arrestin recruitment; P32245; U2OS MC4R beta-arrestin complementation, luminescence; percent of melanotan II response, DMSO zero; activation, % at 8.9 µM; 360,000 tested, 0.98% active; AID 540308;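 active means activation above a per-plate cutoff, the mean activation of sample wells on that plate plus 3 SD, cut at about 8% in these data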
NTR1 ag = activates human neurotensin receptor 1. NTR1-U2OS beta-arrestin-GFP spot imaging, agonist mode. activation, % at 20 µM. 330,000 tested, 0.17% active. AID 493036;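 active means activation at or above 40% of the spot to cytoplasm intensity ratio, with at least 20 cells analyzed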;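 further: 0% = DMSO without peptide and 100% = 100 nM NTR1 peptide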
Target sequence (P30989 whole entry, looked up): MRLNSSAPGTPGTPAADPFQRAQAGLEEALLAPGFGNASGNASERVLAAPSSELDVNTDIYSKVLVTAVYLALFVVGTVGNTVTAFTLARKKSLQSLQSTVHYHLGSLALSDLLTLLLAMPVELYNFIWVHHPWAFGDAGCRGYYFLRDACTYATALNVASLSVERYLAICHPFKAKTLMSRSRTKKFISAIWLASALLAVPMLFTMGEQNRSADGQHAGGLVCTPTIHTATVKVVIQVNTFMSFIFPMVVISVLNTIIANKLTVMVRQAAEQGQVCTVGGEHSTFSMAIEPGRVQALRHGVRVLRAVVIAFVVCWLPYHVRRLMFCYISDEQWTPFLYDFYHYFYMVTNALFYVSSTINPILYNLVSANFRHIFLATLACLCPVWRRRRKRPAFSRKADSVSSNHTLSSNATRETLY
PG9 binder = binds the HIV-1 gp120 antibody PG9. 360,000 tested, 0.43% active. inhibition, % at 6.7 µM. AID 624416. TR-FRET gp120-PG9 antibody binding; in the data active means inhibition above about 8.5%
Starred values were filed as active, the others as inactive. Sampled rows, rich in hits. Any-hit rate of the full collection: about 2.5%.

Results for O=C1[C@H]2[C@H](C=CC[C@H]2C(=O)N2CCN(c3ccccc3)CC2)CCN1Cc1ccccc1 ?
NR1D1 modulator: 0; MC4R antag cAMP: 1; MC4R ag barr: 0; NTR1 ag: 1; PG9 binder: 2

Results for C=CCN1[C@H](C)COc2cc(F)ccc2S1(=O)=O ?
NR1D1 modulator: 0

What do the screens show for `CCOc1nc(Nc2cc(Cl)ccc2OC)nc(OCC)n1`?
NR1D1 modulator: -12; MC4R antag cAMP: -2; MC4R ag barr: 0; NTR1 ag: 1; PG9 binder: 0

How did O=C(Nc1ccc(N2CCN(Cc3ccccc3F)CC2)cc1)c1ccc([N+](=O)[O-])o1 do in these assays?
NR1D1 modulator: -3; MC4R antag cAMP: -7; MC4R ag barr: -4; NTR1 ag: 42*; PG9 binder: 0

What do the screens show for `Nc1sc(Cc2ccccc2)cc1C(=O)c1c(-c2ccccc2)[nH]c2ccccc12`?
NR1D1 modulator: -5; PG9 binder: 1

How did COC(=O)C1=C(C)N(Cc2ccccc2)C(=NCc2cccc(C(F)(F)F)c2)N[C@H]1c1cccc(C(F)(F)F)c1 do in these assays?
MC4R antag cAMP: 8; MC4R ag barr: 21*; NTR1 ag: 23

Results for CCN1Cc2nnn(Cc3ccccc3)c2-c2cc(N3CCCC3)ccc2S1(=O)=O ?
NR1D1 modulator: 3

What do the screens show for `c1ccc(-c2nc3nonc3c3nc4ccccc4n23)cc1`?
NR1D1 modulator: -5; MC4R antag cAMP: -1; MC4R ag barr: 4; NTR1 ag: 6; PG9 binder: 1

What do the screens show for `CC1=CC2=NC(=O)/C(=C\c3ccc(-c4cccc(Cl)c4)o3)C(=N)N2O1`?
NR1D1 modulator: -30; MC4R antag cAMP: -11; MC4R ag barr: 12*; NTR1 ag: 8; PG9 binder: 4

Results for Cn1nc(C(=O)Nc2ccccc2Cl)cc1C(=O)Nc1ccccc1Cl ?
NR1D1 modulator: 0; MC4R antag cAMP: 4; MC4R ag barr: 9.3*; NTR1 ag: 8; PG9 binder: -2

How did CC1(C)Cc2nc3sc4c(=O)n(CC(=O)NCc5ccccc5)cnc4c3cc2CO1 do in these assays?
NR1D1 modulator: 18; MC4R antag cAMP: -21; MC4R ag barr: -2; NTR1 ag: -1; PG9 binder: 50*

What do the screens show for `O=Nc1c(O)n(Cc2c(Cl)cccc2Cl)c2ccccc12`?
NR1D1 modulator: 1; MC4R antag cAMP: 0; MC4R ag barr: 8.4*; NTR1 ag: 6; PG9 binder: 0

Results for CN(C)c1ccc(/C=N/NC(=O)c2nnn(-c3nonc3N)c2CN(C)c2ccccc2)cc1 ?
NR1D1 modulator: -6; MC4R antag cAMP: 11; MC4R ag barr: 8.5*; NTR1 ag: 3; PG9 binder: -2

Results for O=C(c1ccc2c(c1)OCO2)N1CCC(Oc2cccnc2)CC1 ?
NR1D1 modulator: 1

Results for OC1(c2cccc(C(F)(F)F)c2)CCN(c2ccc(-c3ccccc3)nn2)CC1 ?
NR1D1 modulator: -1; MC4R antag cAMP: 14; MC4R ag barr: 9.2*; NTR1 ag: 4; PG9 binder: -2

Results for COc1cccc(CNC(=O)[C@H]2CCCN2C(=O)[C@H]2CCCN2C(=O)c2ccccc2)c1 ?
NR1D1 modulator: -5; PG9 binder: 0

What do the screens show for `COc1cc(C(=O)NC(c2ccccc2)c2ccccc2)cc(OC)c1OC`?
NR1D1 modulator: -3; MC4R antag cAMP: 8; MC4R ag barr: 9.4*; NTR1 ag: 1; PG9 binder: -1

How did Cc1cc(N2CCNC[C@H]2C)ccc1N1C[C@@H](C)O[C@@H](C)C1 do in these assays?
NR1D1 modulator: -2; PG9 binder: -3

How did Cc1onc(-c2ccccc2Cl)c1C(=O)Oc1cc(N)n(S(=O)(=O)c2ccc(F)cc2)n1 do in these assays?
NR1D1 modulator: -2; MC4R antag cAMP: 29*; MC4R ag barr: 1; NTR1 ag: 20; PG9 binder: 0

Results for CC(C)(C)NC(=O)NC(=O)COC(=O)c1ccc(OC(F)(F)F)cc1 ?
NR1D1 modulator: 2; MC4R antag cAMP: 1; MC4R ag barr: 8.4*; NTR1 ag: 0; PG9 binder: -2

Results for CCNc1nc(NCC)nc(SCCOC(=O)Nc2ccc(Cl)cc2Cl)n1 ?
NR1D1 modulator: 2; MC4R antag cAMP: 26; MC4R ag barr: 8.9*; NTR1 ag: 10; PG9 binder: -1

Results for CCn1c2ccccc2c2cc([N+](=O)[O-])ccc21 ?
NR1D1 modulator: -2; MC4R antag cAMP: -2; MC4R ag barr: -1; NTR1 ag: 1; PG9 binder: -1

How did COC(=O)CCC(C)C1CCC2C3CCC4CC(O)CCC4(C)C3CC(O)C12C (stereo unspecified) do in these assays?
NR1D1 modulator: 3; MC4R antag cAMP: 23; MC4R ag barr: 9.6*; PG9 binder: -2

What do the screens show for `CCC(C(=O)Nc1ccccc1N1CCCC1)c1ccccc1F` (stereo unspecified)?
NR1D1 modulator: -3

What do the screens show for `O=C1c2[nH]nc(-c3ccccc3)c2C(c2cccc(C(F)(F)F)c2)N1c1ccccc1` (stereo unspecified)?
NR1D1 modulator: -1; PG9 binder: 0

What do the screens show for `O=C(Nc1ccc(Br)cn1)c1ccc(COc2c(F)c(F)cc(F)c2F)o1`?
NR1D1 modulator: -5; MC4R antag cAMP: 4; MC4R ag barr: 8.4*; NTR1 ag: -2; PG9 binder: 1

What do the screens show for `CS(=O)(=O)c1nc(-c2ccccc2)cc(-c2ccccc2)c1C#N`?
MC4R antag cAMP: 30*; MC4R ag barr: -2; NTR1 ag: 7

What do the screens show for `O=C1N/C(=C/c2ccc(N3CCCC3)cc2)C(=O)N1c1ccccc1`?
NR1D1 modulator: 7; MC4R antag cAMP: -12; MC4R ag barr: 8.5*; NTR1 ag: 10; PG9 binder: -5

What do the screens show for `COc1ccc(N=C2SC(CC(=O)Nc3ccccc3)C(=O)N2Cc2ccco2)cc1` (stereo unspecified)?
NR1D1 modulator: 1; MC4R antag cAMP: -5; MC4R ag barr: 8.3*; NTR1 ag: 6; PG9 binder: 0

What do the screens show for `CCCNC(=O)Cn1c(-c2ccc(F)cc2)cc(C(=O)OCC)c1C`?
NR1D1 modulator: 3; MC4R antag cAMP: 0; MC4R ag barr: 8.3*; NTR1 ag: 2; PG9 binder: -1

Results for CO/N=C(/C(=O)N[C@H]1C(=O)N2C(C(=O)OC(C)OC(C)=O)=C(COC(N)=O)CSC12)c1ccco1 (stereo partly specified) ?
NR1D1 modulator: -5

Results for COc1ccc2c(c1)CN1C(=O)N(C3CCCC3)S(=O)(=O)CC21 (stereo unspecified) ?
NR1D1 modulator: -4

Results for CC(/C=N/NC(=O)c1cc(-c2ccc(C)o2)[nH]n1)=C\c1ccccc1 ?
NR1D1 modulator: 3; MC4R antag cAMP: 2; MC4R ag barr: 9.2*; NTR1 ag: 1; PG9 binder: -1

What do the screens show for `Cc1ccc(-c2cc(-c3nnc(SCC(=O)N4c5ccccc5Sc5ccc(Cl)cc54)n3N)[nH]n2)cc1`?
NR1D1 modulator: 1
